Measurements as given in ChEMBL document CHEMBL4622983, “Structure-Activity Relationship Studies of α-Ketoamides as Inhibitors of the Phospholipase A and Acyltransferase Enzyme Family” (J Med Chem, 2020).
Calls of active or inactive are those of the source. The rule behind the calls is not given here.

Legend:
U2OS = experiment: Downregulation of N-oleoylethanolamine level in human U2OS cells at 10 uM after 4 hrs by LC-MS/MS analysis; format: functional, cell-based
Procedure, shortened: (§1)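 U2OS cells transfected with PLAAT2, PLAAT5 or empty vector (PEI, 1:5 plasmid/PEI). At 24 h, switched to serum-free medium with 10 μM compound (0.1% DMSO) or DMSO for 4 h at 37 °C. Pellets extracted with MTBE against deuterated internal standards. NAEs, 2-AG and free fatty acids quantified by LC–MS/MS, normalized to live cell count. Four biological replicates; one-way ANOVA.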

[1] = target: T1, Phospholipase A and acyltransferase 5 (Homo sapiens) (UniProt Q96KN8); experiment: Inhibition of full-length C-terminal FLAG-tagged human PLAAT5 expressed in human U2OS cells assessed as reduction in absolute N-eicosapentaenoylethanolamine level at 10 uM incubated for 4 hrs by LC-MS/MS analysis; format: cell-based; procedure, shortened: as §1
T1 sequence (whole entry): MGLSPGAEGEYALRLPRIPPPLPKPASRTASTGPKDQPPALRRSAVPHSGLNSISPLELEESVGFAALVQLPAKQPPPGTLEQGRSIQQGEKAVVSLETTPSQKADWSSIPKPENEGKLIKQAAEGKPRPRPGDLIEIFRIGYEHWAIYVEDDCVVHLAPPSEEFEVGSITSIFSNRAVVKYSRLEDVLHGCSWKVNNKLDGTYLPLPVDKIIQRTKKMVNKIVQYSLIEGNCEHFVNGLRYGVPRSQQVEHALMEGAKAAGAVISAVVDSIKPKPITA

inhibition [1]: Active
Structure (SMILES): O=C(CCCc1ccccc1)C(=O)NCCc1ccc(Oc2ccccc2)cc1
inhibition (U2OS): inactive
